Experimental data from ChEMBL document CHEMBL4219167, “Disulfiram-based disulfides as narrow-spectrum antibacterial agents” (Bioorg Med Chem Lett, 2018).

Columns and labels:
Yersinia pestis [1] = experiment: Antibacterial activity against Yersinia pestis Kim D2 after 20 hrs by broth microdilution assay; format: functional; settings: Kim D2, 20 h
Yersinia enterocolitica = experiment: Antibacterial activity against Yersinia enterocolitica WA-314 after 20 hrs by broth microdilution assay; format: functional; settings: WA-314, 20 h
In short: (§1)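 Yersinia cultured in tryptic soy broth at 28°C. A 0.5 McFarland suspension diluted 1:100 receives serial dilutions of agents from 1 mM or 1 mg/mL DMSO stocks; control antibiotics are in water.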

Bacillus anthracis [2] = experiment: Antibacterial activity against Bacillus anthracis Weybridge after 20 hrs by broth microdilution assay; format: functional
Proteus mirabilis = experiment: Antibacterial activity against Proteus mirabilis HM-752 after 20 hrs by broth microdilution assay; format: functional; settings: HM-752, 20 h
In short: (§2)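 Medium is tryptic soy broth, 37°C. Overnight culture is adjusted to 0.5 McFarland, diluted 1:100 and exposed to serial dilutions (test agents from 1 mM or 1 mg/mL DMSO stocks; control antibiotics in water). Incubation lasts 20 h. MIC is the lowest concentration with no visible growth.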

Rhodococcus erythropolis = experiment: Antibacterial activity against Rhodococcus erythropolis SK121 after 20 hrs by broth microdilution assay; format: functional; settings: SK121, 20 h
In short: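 R. erythropolis grown in brain heart infusion broth at 30°C. A 0.5 McFarland suspension diluted 1:100 is treated with serial dilutions from 1 mM or 1 mg/mL DMSO stocks; control antibiotics are in water.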

Staphylococcus aureus [3] = experiment: Antibacterial activity against vancomycin-resistant Staphylococcus aureus HIP14300 after 20 hrs by broth microdilution assay; format: functional; settings: HIP14300, 20 h
Staphylococcus aureus [4] = experiment: Antibacterial activity against methicillin-resistant Staphylococcus aureus COL after 20 hrs by broth microdilution assay; format: functional
Corynebacterium striatum = experiment: Antibacterial activity against Corynebacterium striatum FS-1 after 20 hrs by broth microdilution assay; format: functional; settings: FS-1, 20 h
Bacillus anthracis [5] = experiment: Antibacterial activity against Bacillus anthracis Sterne 34F2 after 20 hrs by broth microdilution assay; format: functional; settings: Sterne 34F2, 20 h
Vibrio cholerae = experiment: Antibacterial activity against Vibrio cholerae TS D4 after 20 hrs by Todd Hewitt broth broth microdilution method; format: functional; settings: TS D4, 20 h
Salmonella typhi = experiment: Antibacterial activity against Salmonella typhi Ty2 after 20 hrs by Todd Hewitt broth broth microdilution method; format: functional, Salmonella enterica subsp. enterica serovar Typhi str. Ty2; settings: Salmonella enterica
[6] = tested on: Staphylococcus epidermidis; experiment: Antibacterial activity against vancomycin-intermediate resistant Staphylococcus epidermidis NRS6 after 20 hrs by broth microdilution assay; format: functional; settings: NRS6, 20 h
Streptococcus agalactiae = experiment: Antibacterial activity against Streptococcus agalactiae SGBS005 after 20 hrs by broth microdilution assay; format: functional; settings: SGBS005, 20 h
Enterococcus faecium = experiment: Antibacterial activity against vancomycin-resistant Enterococcus faecium ATCC 700221 after 20 hrs by broth microdilution assay; format: functional; settings: ATCC 700221, 20 h
In short: (§3)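 Brain heart infusion broth at 37°C; E. faecium under 5% CO2. Cells at 0.5 McFarland are diluted 1:100 and exposed to serial dilutions (DMSO stocks 1 mM or 1 mg/mL; controls in water).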

Bacillus anthracis [7] = experiment: Antibacterial activity against Bacillus anthracis UM23-1 after 20 hrs by broth microdilution assay; format: functional; settings: UM23-1, 20 h
Streptococcus pyogenes = experiment: Antibacterial activity against Streptococcus pyogenes H293 after 20 hrs by broth microdilution assay; format: functional; settings: H293, 20 h
Brucella neotomae = experiment: Antibacterial activity against Brucella neotomae 5K33 after 20 hrs by broth microdilution assay; format: functional; settings: 5K33, 20 h
Klebsiella pneumoniae = experiment: Antibacterial activity against Klebsiella pneumoniae 700603 after 20 hrs by broth microdilution assay; format: functional; settings: Klebsiella pneumoniae, 700603, 20 h; in short: as §2
Francisella tularensis = experiment: Antibacterial activity against Francisella tularensis Utah 112 after 20 hrs by broth microdilution assay; format: functional; settings: Utah 112, 20 h
Staphylococcus aureus [8] = experiment: Antibacterial activity against vancomycin-intermediate resistant Staphylococcus aureus AR-217 after 20 hrs by broth microdilution assay; format: functional; settings: AR-217, 20 h
Listeria monocytogenes = experiment: Antibacterial activity against Listeria monocytogenes Gibson after 20 hrs by broth microdilution assay; format: functional; in short: as §3
Burkholderia cepacia = experiment: Antibacterial activity against Burkholderia cepacia UCB 717 after 20 hrs by broth microdilution assay; format: functional; settings: UCB 717, 20 h; in short: as §2
Yersinia pestis [9] = experiment: Antibacterial activity against Yersinia pestis Kuma D7 after 20 hrs by broth microdilution assay; format: functional; settings: Kuma D7, 20 h
Bacillus anthracis [10] = experiment: Antibacterial activity against Bacillus anthracis Ames 35 after 20 hrs by broth microdilution assay; format: functional; settings: Ames 35, 20 h
Micrococcus luteus = experiment: Antibacterial activity against Micrococcus luteus SK58 after 20 hrs by broth microdilution assay; format: functional; settings: SK58, 20 h
Citrobacter freundii = experiment: Antibacterial activity against Citrobacter freundii 4_7_47CFAA after 20 hrs by broth microdilution assay; format: functional
In short: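 Brucella broth, 37°C, 5% CO2. Inoculum is 0.5 McFarland diluted 1:100, with serial drug dilutions from DMSO stocks (1 mM or 1 mg/mL) and control antibiotics in water.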

Shigella dysenteriae = experiment: Antibacterial activity against Shigella dysenteriae Newcastle 1934 after 20 hrs by broth microdilution assay; format: functional; settings: Newcastle 1934, 20 h; in short: as §2
Acinetobacter baumannii = experiment: Antibacterial activity against Acinetobacter baumannii AB5075 after 20 hrs by broth microdilution assay; format: functional; settings: AB5075, 20 h
Escherichia coli = experiment: Antibacterial activity against Escherichia coli DC10B after 20 hrs by broth microdilution assay; format: functional; in short: as §2
Streptococcus pneumoniae = experiment: Antibacterial activity against Streptococcus pneumoniae TCH8431 after 20 hrs by broth microdilution assay; format: functional; settings: TCH8431, 20 h
Bacillus cereus = experiment: Antibacterial activity against Bacillus cereus Gibson 971 after 20 hrs by broth microdilution assay; format: functional; settings: Gibson 971, 20 h
Pseudomonas aeruginosa = experiment: Antibacterial activity against Pseudomonas aeruginosa ATCC 15442 after 20 hrs by broth microdilution assay; format: functional; settings: ATCC 15442, 20 h; in short: as §2
Burkholderia multivorans = experiment: Antibacterial activity against Burkholderia multivorans CF2 after 20 hrs by broth microdilution assay; format: functional; settings: CF2, 20 h; in short: as §2
[11] = tested on: Yersinia pseudotuberculosis; experiment: Antibacterial activity against Yersinia pseudotuberculosis P61 after 20 hrs by broth microdilution assay; format: functional; settings: P61, 20 h; in short: as §1

Measured: MIC

CCN(CC)C(=S)SSC
1 µM: Bacillus cereus
2 µM: Bacillus anthracis [7]
4 µM: Bacillus anthracis [2] | Bacillus anthracis [5] | Bacillus anthracis [10]
8 µM: Staphylococcus aureus [8]
32 µM: Staphylococcus aureus [4] | Vibrio cholerae | [6] | Streptococcus pyogenes | Francisella tularensis | Listeria monocytogenes | Micrococcus luteus | Burkholderia multivorans
16 µM: Yersinia pestis [1] | Rhodococcus erythropolis | Staphylococcus aureus [3] | Yersinia pestis [9]
> 32 µM: all other assays above

CCCCSSC(=S)N(CC)CC [BUTYL DIETHYLCARBAMO(DITHIOPEROXO)THIOATE]
16 µM: Staphylococcus aureus [3] | Staphylococcus aureus [4] | Staphylococcus aureus [8]
> 32 µM: Streptococcus agalactiae | Enterococcus faecium | Streptococcus pneumoniae
32 µM: [6] | Streptococcus pyogenes

CCCCCCCCCCSSC(=S)N(CC)CC
32 µM: Staphylococcus aureus [3]
16 µM: Staphylococcus aureus [4] | [6] | Streptococcus agalactiae | Enterococcus faecium | Staphylococcus aureus [8]
4 µM: Streptococcus pyogenes | Streptococcus pneumoniae

CCN(CC)C(=S)SSC1CCCCC1 [CYCLOHEXYL DIETHYLCARBAMO(DITHIOPEROXO)THIOATE]
> 32 µM: Streptococcus agalactiae | Enterococcus faecium | Streptococcus pneumoniae
32 µM: Staphylococcus aureus [3] | Staphylococcus aureus [4] | [6]
16 µM: Streptococcus pyogenes | Staphylococcus aureus [8]

CCN(CC)C(=S)SSCc1ccccc1
4 µM: Bacillus anthracis [2] | Bacillus anthracis [5] | Bacillus anthracis [10]
16 µM: Yersinia pestis [1] | Rhodococcus erythropolis | Micrococcus luteus
32 µM: Corynebacterium striatum | Enterococcus faecium | Brucella neotomae | Francisella tularensis | Yersinia pestis [9] | Burkholderia multivorans
8 µM: Staphylococcus aureus [3] | Staphylococcus aureus [4] | [6] | Listeria monocytogenes
2 µM: Bacillus anthracis [7] | Staphylococcus aureus [8] | Bacillus cereus
> 32 µM: all other assays above
